Experimental data as given in ChEMBL document CHEMBL2424657, “Identification of the KDM2/7 histone lysine demethylase subfamily inhibitor and its antiproliferative activity” (J Med Chem, 2013).
Calls of active or inactive are those of the source.

Experiments:
HeLa = assay: Cell cycle arrest in human HeLa cells assessed as increase in G0/G1 phase after 24 hrs by FACS analysis; assay type: functional, cell-based
Procedure, shortened: (§1)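 HeLa or KYSE150 cells (5×10^5) were exposed for 24 h to 10 or 100 μM in RPMI 1640 with 10% FBS, then trypsinized. Cells were fixed in ice-cold 70% ethanol, PBS-washed and stained with propidium iodide (10 μg/mL) plus RNase A (0.2 mg/mL) for 30 min at 25 °C. Phase distribution was read by flow cytometry.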

[1] = Cell cycle arrest in human KYSE-150 cells assessed as increase in G0/G1 phase after 24 hrs by FACS analysis; assay type: functional, cell-based; procedure, shortened: as §1
[2] = Cell cycle arrest in human KYSE-150 cells assessed as reduction in G2/M phase after 24 hrs by FACS analysis; assay type: functional, cell-based; procedure, shortened: as §1
[3] = target: Lysine-specific demethylase 7A/7B (Homo sapiens) (UniProt Q9UPP1+Q6ZMT4); assay: Inhibition of KDM7A/7B in human HeLa cells assessed as H3K27me2 level at GI50 after 24 hrs by Western blot analysis; assay type: cell-based
Lysine-specific demethylase 7A/7B (Homo sapiens), sequence (Q6ZMT4 whole entry, looked up): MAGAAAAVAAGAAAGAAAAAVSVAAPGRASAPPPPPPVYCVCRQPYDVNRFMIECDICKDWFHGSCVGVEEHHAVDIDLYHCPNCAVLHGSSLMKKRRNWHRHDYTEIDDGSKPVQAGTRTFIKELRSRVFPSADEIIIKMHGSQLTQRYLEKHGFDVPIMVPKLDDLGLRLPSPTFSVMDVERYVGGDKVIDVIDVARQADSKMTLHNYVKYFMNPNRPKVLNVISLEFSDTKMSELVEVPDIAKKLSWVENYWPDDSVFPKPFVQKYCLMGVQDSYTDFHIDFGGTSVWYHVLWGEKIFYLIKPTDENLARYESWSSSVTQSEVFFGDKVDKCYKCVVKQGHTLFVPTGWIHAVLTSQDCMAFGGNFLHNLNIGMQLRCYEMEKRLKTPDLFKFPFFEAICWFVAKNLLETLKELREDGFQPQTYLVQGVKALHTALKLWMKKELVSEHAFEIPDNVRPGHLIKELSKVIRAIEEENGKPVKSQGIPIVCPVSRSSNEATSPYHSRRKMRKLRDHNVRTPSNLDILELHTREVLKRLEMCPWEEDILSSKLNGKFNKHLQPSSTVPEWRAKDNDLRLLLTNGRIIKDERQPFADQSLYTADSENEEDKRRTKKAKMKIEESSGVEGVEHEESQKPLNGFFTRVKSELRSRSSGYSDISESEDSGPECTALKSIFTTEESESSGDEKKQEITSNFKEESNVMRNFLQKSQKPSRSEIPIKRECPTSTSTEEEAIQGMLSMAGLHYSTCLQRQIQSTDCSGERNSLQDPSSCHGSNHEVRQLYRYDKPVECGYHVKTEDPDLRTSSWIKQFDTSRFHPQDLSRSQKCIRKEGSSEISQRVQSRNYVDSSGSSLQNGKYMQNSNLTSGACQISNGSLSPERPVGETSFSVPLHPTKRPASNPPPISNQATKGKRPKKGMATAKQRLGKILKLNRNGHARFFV
Lysine-specific demethylase 7A/7B (Homo sapiens), sequence (Q9UPP1 whole entry, looked up): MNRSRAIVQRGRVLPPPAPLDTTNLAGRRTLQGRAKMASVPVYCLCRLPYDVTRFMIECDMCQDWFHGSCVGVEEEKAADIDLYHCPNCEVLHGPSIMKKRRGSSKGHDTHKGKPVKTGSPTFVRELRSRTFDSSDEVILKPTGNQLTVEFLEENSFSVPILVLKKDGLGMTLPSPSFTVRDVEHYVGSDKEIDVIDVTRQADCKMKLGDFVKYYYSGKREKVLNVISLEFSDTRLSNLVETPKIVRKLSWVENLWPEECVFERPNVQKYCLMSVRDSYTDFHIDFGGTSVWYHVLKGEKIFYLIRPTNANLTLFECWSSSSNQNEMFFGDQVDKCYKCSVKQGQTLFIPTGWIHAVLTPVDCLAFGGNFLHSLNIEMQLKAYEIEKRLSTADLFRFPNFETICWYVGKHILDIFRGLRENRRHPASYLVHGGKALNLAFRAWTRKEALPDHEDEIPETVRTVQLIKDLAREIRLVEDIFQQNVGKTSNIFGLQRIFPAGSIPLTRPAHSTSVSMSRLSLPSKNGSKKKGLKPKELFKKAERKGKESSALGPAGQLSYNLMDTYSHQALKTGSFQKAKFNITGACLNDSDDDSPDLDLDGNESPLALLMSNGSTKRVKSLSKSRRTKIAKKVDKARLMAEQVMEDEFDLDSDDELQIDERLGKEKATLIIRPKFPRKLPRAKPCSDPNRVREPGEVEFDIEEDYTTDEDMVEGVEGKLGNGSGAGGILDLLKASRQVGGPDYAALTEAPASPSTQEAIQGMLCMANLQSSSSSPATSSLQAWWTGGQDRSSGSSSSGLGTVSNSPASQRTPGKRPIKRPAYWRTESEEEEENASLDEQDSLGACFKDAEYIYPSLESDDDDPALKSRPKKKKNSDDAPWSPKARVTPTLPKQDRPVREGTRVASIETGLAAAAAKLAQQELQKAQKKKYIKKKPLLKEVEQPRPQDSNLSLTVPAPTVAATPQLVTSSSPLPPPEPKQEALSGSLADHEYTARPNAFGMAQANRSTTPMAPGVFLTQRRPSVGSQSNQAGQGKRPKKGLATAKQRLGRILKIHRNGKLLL
Procedure, shortened: (§2)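 Cells (5×10^5) were treated for 24 h in OPTI-MEM and lysed in SDS buffer. Equal protein amounts, set by Bradford assay, were resolved on 4–20% SDS-PAGE and blotted. Blots were probed with anti-H3K27me2 (1:1000) and anti-H3 (1:100000) as loading reference, detected with an HRP secondary antibody, and visualized by ECL.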

[4] = target: Lysine-specific demethylase 7A/7B (Mus musculus) (UniProt Q3UWM4+Q80TJ7); assay: Inhibition of KDM7A/7B in mouse N2a cells assessed as H3K27me2 level after 24 hrs by Western blot analysis; assay type: cell-based; procedure, shortened: as §2
Lysine-specific demethylase 7A/7B (Mus musculus), sequence (Q3UWM4 whole entry, looked up): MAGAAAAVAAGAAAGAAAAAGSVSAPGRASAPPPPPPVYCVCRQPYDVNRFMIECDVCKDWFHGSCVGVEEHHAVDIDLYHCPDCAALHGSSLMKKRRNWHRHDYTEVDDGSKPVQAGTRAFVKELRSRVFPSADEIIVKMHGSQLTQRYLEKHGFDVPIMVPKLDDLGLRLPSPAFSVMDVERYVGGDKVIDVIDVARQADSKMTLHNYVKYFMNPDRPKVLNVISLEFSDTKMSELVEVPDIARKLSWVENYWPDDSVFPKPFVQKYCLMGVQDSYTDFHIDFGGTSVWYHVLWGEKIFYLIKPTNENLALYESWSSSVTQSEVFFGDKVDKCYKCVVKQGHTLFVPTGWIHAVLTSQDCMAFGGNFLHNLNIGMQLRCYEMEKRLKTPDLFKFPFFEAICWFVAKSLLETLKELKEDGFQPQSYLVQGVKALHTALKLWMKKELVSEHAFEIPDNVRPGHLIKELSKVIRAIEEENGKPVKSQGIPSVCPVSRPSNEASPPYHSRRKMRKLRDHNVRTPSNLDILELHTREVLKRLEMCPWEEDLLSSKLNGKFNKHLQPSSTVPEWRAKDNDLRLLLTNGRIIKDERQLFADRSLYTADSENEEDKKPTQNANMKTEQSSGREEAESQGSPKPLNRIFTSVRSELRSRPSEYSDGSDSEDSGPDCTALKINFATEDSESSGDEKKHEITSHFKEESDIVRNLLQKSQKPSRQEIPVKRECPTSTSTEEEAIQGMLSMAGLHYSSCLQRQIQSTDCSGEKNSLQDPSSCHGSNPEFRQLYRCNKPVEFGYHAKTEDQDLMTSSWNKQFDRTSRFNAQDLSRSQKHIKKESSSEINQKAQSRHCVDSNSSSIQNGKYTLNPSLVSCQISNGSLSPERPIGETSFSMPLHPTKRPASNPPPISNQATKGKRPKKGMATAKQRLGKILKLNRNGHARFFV
Lysine-specific demethylase 7A/7B (Mus musculus), sequence (Q80TJ7 whole entry, looked up): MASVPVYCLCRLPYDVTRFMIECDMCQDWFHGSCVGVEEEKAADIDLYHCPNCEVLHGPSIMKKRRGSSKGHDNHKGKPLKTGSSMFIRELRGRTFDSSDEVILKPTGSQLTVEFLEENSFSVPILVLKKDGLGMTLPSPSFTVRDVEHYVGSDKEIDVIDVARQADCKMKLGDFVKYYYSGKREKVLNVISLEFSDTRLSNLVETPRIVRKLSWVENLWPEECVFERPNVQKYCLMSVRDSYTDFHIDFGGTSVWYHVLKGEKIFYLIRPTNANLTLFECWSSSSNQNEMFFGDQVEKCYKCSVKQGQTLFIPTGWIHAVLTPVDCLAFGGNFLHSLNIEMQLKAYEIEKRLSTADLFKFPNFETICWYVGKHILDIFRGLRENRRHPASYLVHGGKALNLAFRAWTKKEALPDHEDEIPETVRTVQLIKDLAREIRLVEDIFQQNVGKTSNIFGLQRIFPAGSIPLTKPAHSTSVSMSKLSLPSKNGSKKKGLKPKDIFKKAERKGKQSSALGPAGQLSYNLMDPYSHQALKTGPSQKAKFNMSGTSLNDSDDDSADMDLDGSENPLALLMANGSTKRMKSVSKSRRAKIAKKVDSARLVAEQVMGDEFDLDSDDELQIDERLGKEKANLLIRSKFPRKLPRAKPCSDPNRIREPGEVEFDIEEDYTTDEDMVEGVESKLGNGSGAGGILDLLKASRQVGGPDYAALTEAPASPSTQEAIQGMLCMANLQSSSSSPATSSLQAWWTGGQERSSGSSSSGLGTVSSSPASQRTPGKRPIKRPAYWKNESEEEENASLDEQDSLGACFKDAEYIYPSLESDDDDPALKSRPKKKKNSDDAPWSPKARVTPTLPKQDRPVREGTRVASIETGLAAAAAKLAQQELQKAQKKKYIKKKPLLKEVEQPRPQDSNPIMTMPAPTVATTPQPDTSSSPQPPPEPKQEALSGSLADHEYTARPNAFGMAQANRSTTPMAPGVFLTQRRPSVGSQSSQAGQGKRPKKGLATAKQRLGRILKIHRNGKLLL

O=C(O)CCN(O)C(=O)CCCCCCCCC1CC1
active: Activity (HeLa) Dose-dependent effect | Activity [1] Dose-dependent effect | Activity [2] Dose-dependent effect | inhibition [3] | inhibition [4] Dose-dependent effect
